TMEM16A inh: mouse TMEM16A channel inhibition, primary screen; Q8BHY3; normalized B-score (activity score, 25-100; higher = stronger inhibition) at 10 µM; AID 588511; 1.2% of 310,000 active; HEK293 TMEM16A/YFP iodide influx fluorescence, ionomycin;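 active = ratio plate-corrected score three or more library SD toward inhibition, starting fluorescence score within five deviations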;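 note: score derived from kinetic fluorescence span divided by baseline fluorescence per well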
MC4R antag cAMP: blocks human MC4R cAMP signaling; MC4R-expressing cells, MTII-stimulated cAMP, LANCE TR-FRET; inhibition, % at 6.5 µM; 0.48% of 360,000 active; AID 540295;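 active = inhibition above its plate's cutoff, the mean of tested wells on that plate plus 3 SD, cut at about 29% in these data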;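 note: 0% = Melanotan II alone and 100% = Melanotan II plus saturating MCL0020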
Target sequence (P32245 whole entry, looked up): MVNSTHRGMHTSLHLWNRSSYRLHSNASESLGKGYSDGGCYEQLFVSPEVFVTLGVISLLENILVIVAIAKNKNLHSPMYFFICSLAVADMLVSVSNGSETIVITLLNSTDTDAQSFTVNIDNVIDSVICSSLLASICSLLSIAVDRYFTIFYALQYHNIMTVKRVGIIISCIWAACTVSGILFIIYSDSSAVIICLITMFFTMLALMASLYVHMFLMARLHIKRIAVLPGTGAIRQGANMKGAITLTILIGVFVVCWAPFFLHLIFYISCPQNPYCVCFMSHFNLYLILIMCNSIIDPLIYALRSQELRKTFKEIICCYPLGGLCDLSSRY
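System: U2OS cells stably expressing human melanocortin 4 receptor (MC4R). Reagent: Melanotan II challenge after compound preincubation. Doses: 6.5 µM. Times: 30-min compound, 1-h challenge, 1-h detection, room temperature. Measured by: TR-FRET with Eu-cAMP and labeled anti-cAMP, 671 nm. Replicates: singlicate.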
MIN6 prolif: inducers of beta-cell replication in MIN6 cells. 0.29% of 330,000 active. AID 2380. proliferation, % at 10 µM. MIN6 cells proliferation, ATPlite luminescence, 48 h; cells starved in 0.2% serum; 100% = growth in 10% serum;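 active = compounds whose signal lies at least 3.5 SD above the mean of all wells on their plate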;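 note: 0% = DMSO-treated cells in low-serum medium and 100% = 10% serum control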
ANO1 activ: mouse TMEM16A channel activation, primary screen | Q8BHY3 | HEK293 TMEM16A/YFP-H148Q/I152L, iodide quench fluorescence; hits give low values | B-score at 10 µM | 0.3% of 340,000 active | AID 623877;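 active = fluorescence-ratio B-score plate-corrected deviation score at least 3 library SD below zero, with starting fluorescence score within 5 deviations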;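 note: channel opened by trigger with iodide after compound preincubation; score built on the fluorescence ratio of max minus min over baseline; more negative score means more quench and so TMEM16A activation or potentiation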
HTR2A ag: mouse HTR2A agonism via beta-arrestin recruitment; P35363; CHO-K1 mHTR2A beta-arrestin complementation, luminescence; percent of 30 µM serotonin response; activation, % at 7.6 µM; 0.66% of 360,000 active;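 active = activation above a run cutoff, the mean activation of all tested compounds plus 3 SD, cut at about 14% in these data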;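 note: 0% = plate median of compound wells and 100% = 30 µM serotonin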
MC4R ag barr: agonists of human melanocortin 4 receptor (MC4R) beta-arrestin. P32245. U2OS MC4R beta-arrestin complementation, luminescence; percent of melanotan II response, DMSO zero. activation, % at 8.9 µM. 0.98% of 360,000 active;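 active = activation above a per-plate cutoff, the mean activation of sample wells on that plate plus 3 SD, cut at about 8% in these data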
TMEM16A reconf: TMEM16A (mouse) chloride channel inhibition, re-confirmation | shares compounds with TMEM16A inh | HEK293 TMEM16A/YFP-H148Q, iodide quench fluorescence; ionomycin added to raise cell calcium | inhibition, % at 10 µM | 39% of 2,300 active;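 active = mean duplicate percent inhibition, scaled so buffer wells are 0 and the reference blocker 100, over three buffer SD above buffer mean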
TMEM16A Ca cntr: counter-screen for TMEM16A inhibitors: effect on calcium mobilization. 2% of 2,300 active. shares compounds with TMEM16A inh. TMEM16A/YFP HEK293, Fluo4 calcium mobilization. calcium response (% of ionomycin), % at 10 µM;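 active = duplicate-averaged calcium signal over 20% of the ionomycin maximum, relative to buffer baseline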;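 note: each well's signal is peak minus trough fluorescence divided by its pre-addition baseline; 0% = buffer wells and 100% = ionomycin wells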
YFP-HEK293 quench: counter-screen for TMEM16A inhibitors: effect in parental YFP-HEK293 cells | shares compounds with TMEM16A inh | iodide YFP quench, ionomycin | YFP ratio F(max-min)/F0 at 10 µM | 2,300 tested, under 10 active | AID 652233;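 active = yellow fluorescent protein signal ratio exceeding the buffer control mean by over 5 SD of those controls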;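 note: ratio is mean of duplicate wells from kinetic YFP trace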
ClC-1 rat inh: rat ClC-1 inhibition, TMEM16A specificity screen; shares compounds with TMEM16A inh; CHO ClC-1-YFP, iodide influx fluorescence quench; iodide control reads 0, buffer control 100; ratio percent, % at 10 µM; 2,300 tested, under 10 active;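 active = duplicate-mean ratio percent above the mean of iodide-only control wells, which defines zero, plus 5 of their SD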;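 note: higher percent means stronger block of ClC-1 iodide influx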
Starred values were filed as active, the others as inactive; i = inactive; . = no result given. This is a sample that favours compounds with a hit; in the whole collection about 3.4% have one here.

SMILES	TMEM16A inh	MC4R antag cAMP	MIN6 prolif	ANO1 activ	HTR2A ag	MC4R ag barr	TMEM16A reconf	TMEM16A Ca cntr	YFP-HEK293 quench	ClC-1 rat inh
COCC1CCN(C(=O)c2cc(COc3ccc4ncccc4c3)on2)CC1	25*	11	-6	i	4	-2	32%*	i	-0.89	-13
O=C(Cn1nnc2c(cnn2-c2ccc(F)cc2)c1=O)OC1CCCCC1	100*	14	0	i	2	4	i	i	-1.2	-10
COc1ccccc1NC(=O)COc1ccc(/C=N/NC(=O)CSCc2ccc(Cl)cc2)cc1	100*	9	-4	i	7	3	18%*	i	-1.1	4
Cc1noc(C)c1C(=O)N1CCC1(C)C(=O)NS(=O)(=O)c1ccccc1Cl (centres undefined)	.	0	.	.	9	1	.	.	.	.
FC(F)(F)c1cccc(-c2nc3nc(Cl)c(Cl)nc3[nH]2)c1	25*	14	-6	i	0	0	31%*	i	-0.99	-19
COc1cc(/C=N/N2CCN(c3ccccc3OC)CC2)ccc1OC(C)=O	i	10	-1	i	0	-2	.	.	.	.
Cc1c(NC(=O)C(C)Sc2ccccc2)c(=O)n(-c2ccccc2)n1C (centres undefined)	i	4	-2	i	0	-2	i	i	-0.82	-8
CCOC(=O)C1CCCN(C(=O)COc2ccc(C(C)(C)C)cc2)CC1 (centres undefined)	.	-4	.	.	6	2	.	.	.	.
Cc1ccc(C(=O)Nc2nc(=O)n(C(=O)c3ccccc3C)s2)cc1	25*	9	-4	i	0	-1	26%*	i	-0.97	-10
Cc1ccc(Nc2nc(COC(=O)C3CC3)cs2)cc1	100*	-4	-4	i	3	-1	21%*	i	-0.83	-8
CCc1cc(C(=O)COc2ccc(F)cc2)c(O)cc1O	100*	-6	3	i	-6	-3	20%*	i	-0.8	-4
COc1cccc(CNC(=O)CCN2C(=O)[C@@H]3Cc4ccccc4CN3C2=O)c1	i	1	-1	i	1	-1	.	.	.	.
O=C(c1cc(COc2ccc3ncccc3c2)on1)N1CCCCCC1	i	-5	-6	i	0	0	.	.	.	.
O=C(CN1C(=O)NC2(CCCCCCC2)C1=O)NCc1ccccc1	.	-2	-1	i	4	-2	.	.	.	.
Cc1ccc(C)c(S(=O)(=O)C(C#N)c2nc3ccccc3nc2N2CCCC2)c1 (centres undefined)	i	5	-7	i	1	-2	i	i	-0.73	-8
CNC(=O)COC(=O)c1ccccc1C(=O)c1ccc(Cl)c([N+](=O)[O-])c1	.	26	.	i	-4	-2	.	.	.	.
CCOc1ccc(NC(=O)c2ccc(CC)s2)c([N+](=O)[O-])c1	i	-5	-1	i	2	0	.	.	.	.
Cc1cc(S(=O)(=O)N2CCN(Cc3ccc4c(c3)OCO4)CC2)cc(C)c1N1CCCC1=O	100*	-1	-1	i	-5	-1	33%*	i	-1.1	-14
Cc1ccc2c(c1)c1c3n2CCN(C(=O)CN2CCN(C)CC2)C3CCC1 (centres undefined)	i	-6	-6	i	-3	-2	.	.	.	.
COc1ccc(-c2cnnn2-c2ccc(NC(=O)c3ccco3)cc2)cc1OC	i	3	0	i	5	-2	.	.	.	.

Assay outcomes as filed in PubChem.
